The record followed here is ChEMBL document CHEMBL3872233, “Topical Treatment of Leishmania tropica Infection Using (-)-α-Bisabolol Ointment in a Hamster Model: Effectiveness and Safety Assessment” (J Nat Prod, 2016).

The source made the active and inactive calls. The rule behind the calls is not given here.

The test system of data set [1] is Leishmania tropica. The data set is described as follows: Antileishmanial activity against Leishmania tropica MHOM/MA/1988/LEM1314 promastigotes infected in Syrian hamster assessed as reduction in lesion thickness at […] administered once daily through oral gavage for 3 weeks starting at week 7 post infection measured 1 week post last dose relative to control. The data set is classed as functional. More on the design: scale not given: the % may be the effect or the level left. The method in brief: (§1)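 L. tropica stationary-phase promastigotes (3 × 10^7 in 50 μL PBS) injected into the left hind footpad. Treatment began at week 7 (+75% footpad thickness) and ran daily for 21 days, n = 10/group. Routes were 50 mg ointment on the lesion (cetyl alcohol/lanolin/petrolatum base), gavage in olive oil, or intralesional meglumine antimoniate 2 mg SbV/kg. Lesion thickness was measured weekly against base-only ointment; sacrifice was 1 week after the last dose.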

The subject of data set [2] is Leishmania tropica. The data set is described as follows: Antileishmanial activity against Leishmania tropica MHOM/MA/1988/LEM1314 promastigotes infected in Syrian hamster assessed as reduction in lesion thickness at 2.5 % administered once daily tropically on footpad for 3 weeks starting at week 7 post infection measured 1 week post last dose relative to control. The data set is classed as functional. Set-up: scale not given: the % may be the effect or the level left. The essentials:
as §1

Data set [3] has as its system Leishmania tropica. Briefly: Antileishmanial activity against Leishmania tropica MHOM/MA/1988/LEM1314 promastigotes infected in Syrian hamster assessed as reduction in parasite load in foodpad skin at 5 % administered once daily tropically on footpad for 3 weeks starting at week 7 post infection measured 1 week post last dose by qPCR analysis relative to control. The class given is functional. Set-up: scale not given: the % may be the effect or the level left. The method in brief: (§2)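 Hamsters were infected in the footpad and treated daily for 21 days from week 7 post-infection, n = 10/group, and sacrificed 1 week after the last dose. Footpad skin, liver and spleen DNA was assayed by L. tropica-specific TaqMan qPCR (chromosome 29 target), in triplicate with 50 ng DNA per 25 μL reaction. Load was interpolated from Ct on a calibration curve of promastigote DNA, relative to base-ointment controls.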
(In general: Real-time PCR tracks product formation cycle by cycle.)

Data set [4] concerns Syrian golden hamster. The data set is described as follows: Toxicity in Syrian hamster assessed as pain at 500 mg/kg, po or 5 % administered tropically on footpad for 28 days. The class given is organism-based, Mesocricetus auratus. The settings on record: in vivo, 672 h.
Data set [5] concerns Syrian golden hamster. The data set is described as follows: Toxicity in Syrian hamster assessed as mean serum AST levels at 500 mg/kg administered through oral gavage for 28 days (reference value: 83.4 +/- 4.2 U/L). The class given is organism-based, Mesocricetus auratus. The settings on record: in vivo, 672 h.
Data set [6] deals with Syrian golden hamster. The data set is described as follows: Toxicity in Syrian hamster infected with Leishmania tropica MHOM/MA/1988/LEM1314 promastigotes assessed as mean serum ALT levels at 2.5 % administered tropically on footpad for 3 weeks starting at week 7 post infection measured 1 week post last dose (reference value: 81.6 +/- 4.9 U/L). Particulars: in vivo, topical_or_ocular, 168 h. The class given is organism-based, Mesocricetus auratus.

Data set [7] has as its system Syrian golden hamster. Briefly: Toxicity in Syrian hamster assessed as mean serum creatinine levels at 5 % administered tropically on footpad for 28 days (reference value: 0.21 +/- 0.2 mg/dl). The data set is classed as organism-based, Mesocricetus auratus. The settings on record: in vivo, topical_or_ocular, 672 h.
Data set [8] has as its system Syrian golden hamster. The data set is described as follows: Toxicity in Syrian hamster assessed as mean serum creatinine levels at 500 mg/kg administered through oral gavage for 28 days (reference value: 0.21 +/- 0.2 mg/dl). The class given is organism-based, Mesocricetus auratus. Particulars: in vivo, 672 h.
The subject of data set [9] is Syrian golden hamster. Briefly: Toxicity in Syrian hamster infected with Leishmania tropica MHOM/MA/1988/LEM1314 promastigotes assessed as mean serum creatinine levels at 200 mg/kg administered through oral gavage for 3 weeks starting at week 7 post infection measured 1 week post last dose (reference value: 0.19 mg/dl). The settings on record: in vivo, 168 h. The data set is classed as organism-based, Mesocricetus auratus.

For data set [10], the system named is Syrian golden hamster. Briefly: Toxicity in Syrian hamster assessed as mean serum ALP levels at 5 % administered tropically on footpad for 28 days (reference value: 14.4 +/- 2 U/L). Particulars: in vivo, topical_or_ocular, 672 h. The class given is organism-based, Mesocricetus auratus.
The subject of data set [11] is Syrian golden hamster. Briefly: Toxicity in Syrian hamster assessed as mean serum ALP levels at 500 mg/kg administered through oral gavage for 28 days (reference value: 14.4 +/- 2 U/L). The data set is classed as organism-based, Mesocricetus auratus. Particulars: in vivo, 672 h.
Data set [12] deals with Syrian golden hamster. Briefly: Toxicity in Syrian hamster infected with Leishmania tropica MHOM/MA/1988/LEM1314 promastigotes assessed as urea levels at 2.5 % administered tropically on footpad for 3 weeks starting at week 7 post infection measured 1 week post last dose (reference value: 32.5 +/- 0.8 mg/dl). The data set is classed as organism-based, Mesocricetus auratus. The settings on record: in vivo, topical_or_ocular, 168 h.

For data set [13], the system named is Syrian golden hamster. The data set is described as follows: Toxicity in Syrian hamster infected with Leishmania tropica MHOM/MA/1988/LEM1314 promastigotes assessed as urea levels at 5 % administered tropically on footpad for 3 weeks starting at week 7 post infection measured 1 week post last dose (reference value: 32.5 +/- 0.8 mg/dl). Particulars: in vivo, topical_or_ocular, 168 h. The class given is organism-based, Mesocricetus auratus.

The subject of data set [14] is Syrian golden hamster. The data set is described as follows: Toxicity in Syrian hamster infected with Leishmania tropica MHOM/MA/1988/LEM1314 promastigotes assessed as spleen weight at 2.5 % administered tropically on footpad for 3 weeks starting at week 7 post infection measured 1 week post last dose (reference value: 178.8 +/- 1.2 mg). The class given is organism-based, Mesocricetus auratus. Particulars: in vivo, topical_or_ocular, 168 h.

The subject of data set [15] is Syrian golden hamster. The data set is described as follows: Toxicity in Syrian hamster assessed as liver weight at 5 % administered tropically on footpad for 28 days (reference value: 4.1 +/- 0.7 g). The data set is classed as organism-based, Mesocricetus auratus. Particulars: in vivo, topical_or_ocular, 672 h.
For data set [16], the system named is Syrian golden hamster. Briefly: Toxicity in Syrian hamster assessed as liver weight at 500 mg/kg administered through oral gavage for 28 days (reference value: 4.1 +/- 0.7 g). The class given is organism-based, Mesocricetus auratus. Particulars: in vivo, 672 h.
In data set [17] the test system is Syrian golden hamster. The data set is described as follows: Toxicity in Syrian hamster infected with Leishmania tropica MHOM/MA/1988/LEM1314 promastigotes assessed as liver weight at 1 % administered tropically on footpad for 3 weeks starting at week 7 post infection measured 1 week post last dose (reference value: 3.3 +/- 0.2 g). The data set is classed as organism-based, Mesocricetus auratus. The settings on record: in vivo, topical_or_ocular, 168 h. The method in brief:
(§3)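 Infected hamsters were treated daily for 21 days from week 7 post-infection (ointment 1–5%, 200 mg/kg gavage, or intralesional meglumine antimoniate 2 mg SbV/kg). Clinical signs and body weight were monitored during treatment and a 7-day follow-up. After sacrifice, liver and spleen were weighed and serum ALP, ALT, creatinine, urea and AST were measured with kits, compared with untreated infected animals.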

For data set [18], the system named is Syrian golden hamster. The data set is described as follows: Toxicity in Syrian hamster infected with Leishmania tropica MHOM/MA/1988/LEM1314 promastigotes assessed as diarrhea at 200 mg/kg administered through oral gavage for 3 weeks starting at week 7 post infection measured during compound dosing or measured 1 week post last dose. The data set is classed as organism-based, Mesocricetus auratus. Particulars: in vivo, 168 h. The method in brief: as §3

Data set [19] relates to Leishmania tropica. The data set is described as follows: Antileishmanial activity against Leishmania tropica MHOM/MA/1988/LEM1314 promastigotes infected in Syrian hamster assessed as reduction in parasite load in liver at 2.5 % administered once daily tropically on footpad for 3 weeks starting at week 7 post infection measured 1 week post last dose by qPCR analysis relative to control. The data set is classed as functional, tissue-based. The essentials:
as §2

In data set [20] the test system is Leishmania tropica. Briefly: Antileishmanial activity against Leishmania tropica MHOM/MA/1988/LEM1314 promastigotes infected in Syrian hamster assessed as reduction in parasite load in liver at 5 % administered once daily tropically on footpad for 3 weeks starting at week 7 post infection measured 1 week post last dose by qPCR analysis relative to control. The data set is classed as functional, tissue-based. The essentials:
as §2

The test system of data set [21] is Leishmania tropica. The data set is described as follows: Antileishmanial activity against Leishmania tropica MHOM/MA/1988/LEM1314 promastigotes infected in Syrian hamster assessed as reduction in parasite load in spleen at 2.5 % administered once daily tropically on footpad for 3 weeks starting at week 7 post infection measured 1 week post last dose by qPCR analysis relative to control. The class given is functional. The essentials: as §2

Data set [22] relates to Leishmania tropica. The data set is described as follows: Antileishmanial activity against Leishmania tropica MHOM/MA/1988/LEM1314 promastigotes infected in Syrian hamster assessed as reduction in parasite load in spleen at 5 % administered once daily tropically on footpad for 3 weeks starting at week 7 post infection measured 1 week post last dose by qPCR analysis relative to control. The data set is classed as functional. The essentials: as §2

Data set [23] concerns Leishmania tropica. The data set is described as follows: Antileishmanial activity against Leishmania tropica MHOM/MA/1988/LEM1314 promastigotes infected in Syrian hamster assessed as reduction in parasite load in spleen at 2 mg/kg administered intralesionally once daily on footpad for 3 weeks starting at week 7 post infection measured 1 week post last dose by qPCR analysis relative to control. The class given is functional, organism-based. The method in brief:
as §2

As for `CC(C)=CCC[C@](C)(O)[C@@H]1CC=C(C)CC1` [LEVOMENOL], the Activity is 62.5% in the data set on Leishmania tropica [1]; 56.4% in the data set with Leishmania tropica [2]; 82% with Leishmania tropica [3]; “Non-Toxic” in the data set on Syrian golden hamster [4]; 82.2 U/L in the data set with Syrian golden hamster [5]; 81.3 U/L with Syrian golden hamster [6]. Moreover, the Activity in the data set with Syrian golden hamster [7] was found to be 0.19 mg/dL; with Syrian golden hamster [8], 0.19 mg/dL; in the data set with Syrian golden hamster [9], 0.2 mg/dL; in the data set with Syrian golden hamster [10] it was 14.1 U/L; with Syrian golden hamster [11], 14.7 U/L; with Syrian golden hamster [12], 33.6 mg/dL. Besides, the Activity was 34.2 mg/dL in the data set with Syrian golden hamster [13]; 178.4 mg in the data set with Syrian golden hamster [14]; 3.4 g in the data set on Syrian golden hamster [15]; 3.5 g in the data set with Syrian golden hamster [16]; 3.2 g in the data set on Syrian golden hamster [17]; “Non-Toxic” in the data set on Syrian golden hamster [18]. For the same compound, the outcome in the data set on Leishmania tropica [19], with Leishmania tropica [20], in the data set on Leishmania tropica [21], in the data set with Leishmania tropica [22] and in the data set with Leishmania tropica [23] was Active.
